pEC50, pIC50: −log10 of the molar value.
Assays:
[1] = test system: Human immunodeficiency virus 1; test: Selectivity ratio of IC50 for recombinant HIV-1 reverse transcriptase RNase H domain to IC50 for HIV-1 integrase
[2] = molecular target: Human immunodeficiency virus type 1 reverse transcriptase (Human immunodeficiency virus 1, UniProt Q72547); test: Inhibition of recombinant HIV-1 reverse transcriptase RNase H domain after 10 mins; settings: for pIC50: read-out: IC50
Outline: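 Recombinant HIV-1 RT (4.5 pmol) preincubated with compound 10 min at 37 °C. Then added: 3H-RNA/DNA duplex (E. coli RNA polymerase transcript of calf thymus ssDNA, 20,000 cpm) in 50 mM Tris-HCl pH 8.0, 10 mM DTT, 6 mM MgCl2, 80 mM KCl; 10 min at 37 °C. Stopped with cold 10% TCA/0.1 M pyrophosphate; filter-bound radioactivity counted.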

[3] = molecular target: Human immunodeficiency virus type 1 integrase (Human immunodeficiency virus 1, UniProt Q7ZJM1); test: Inhibition of HIV-1 integrase after 1 hr by immunosorbent assay
Outline: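 Overall integration ELISA. Substrate is annealed oligos (7 nM), one 3'-biotin-labelled and one 5'-digoxigenin-labelled, with integrase at […] as written. Reaction 1 h at 37 °C, then immunodetection on avidin-coated plates. IC50 is the mean ± SD of at least three independent experiments.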

[4] = test system: Human immunodeficiency virus 1; test: Antiviral activity against HIV1 3B infected in human MT4 cells assessed as inhibition of virus-induced cytopathic effect by MTT assay; format: functional, organism-based; settings: Human immunodeficiency virus 1, 3B
Outline: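 MT-4 cells infected with 100-300 CCID50 of HIV-1 IIIB (dose titrated in MT-4 cells) in the presence of 5-fold serial drug dilutions. Protection from virus-induced cytopathic effect read by MTT reduction to formazan, measured spectrophotometrically.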

[5] = Cytotoxicity against human MT4 cells by MTT assay; format: cell-based

Human immunodeficiency virus type 1 integrase, sequence (Q7ZJM1 whole entry): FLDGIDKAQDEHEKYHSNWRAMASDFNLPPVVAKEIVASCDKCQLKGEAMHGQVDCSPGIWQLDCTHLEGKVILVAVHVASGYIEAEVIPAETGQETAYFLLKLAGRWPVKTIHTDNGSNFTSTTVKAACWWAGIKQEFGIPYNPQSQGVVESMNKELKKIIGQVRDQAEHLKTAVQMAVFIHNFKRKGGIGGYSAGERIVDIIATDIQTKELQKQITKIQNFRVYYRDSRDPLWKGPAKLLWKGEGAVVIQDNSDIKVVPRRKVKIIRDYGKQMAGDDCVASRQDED

| Structure (SMILES) | Ratio IC50 [1] | pIC50 [2] | pIC50 [3] | pEC50 [4] | CC50 [5] | IC50 [2] |
| --- | --- | --- | --- | --- | --- | --- |
| CCCCCCCc1c(O)n(O)c(=O)c2ccccc12 | 0.4 | 4.35 | 3.95 | – | – | – |
| O=C1c2ccccc2C(CCCc2ccccc2)C(=O)N1O (centres undefined) | – | 4.18 | 5.59 | < 5.28 | 5.2 µM | – |
| O=C1c2ccccc2C(Cc2ccccc2)C(=O)N1O (centres undefined) | – | – | 4.42 | < 4.02 | 95 µM | Not Active |
| CC1C(=O)N(O)C(=O)c2ccccc21 (centres undefined) | – | 4.41 | 5.48 | < 3.60 | 250 µM | – |
| CC(C)C1C(=O)N(O)C(=O)c2ccccc21 (centres undefined) | – | 4.73 | 4.45 | < 3.91 | 122 µM | – |
| O=C1c2ccccc2C(CCc2ccccc2)C(=O)N1O (centres undefined) | – | – | 4.56 | < 4.52 | 30 µM | Not Active |
| CCC1C(=O)N(O)C(=O)c2ccccc21 (centres undefined) | – | 4.15 | 4.80 | < 3.60 | 250 µM | – |
| CCCCCC1C(=O)N(O)C(=O)c2ccccc21 (centres undefined) | – | 4.47 | 5.87 | < 4.01 | 98.3 µM | – |
| CCCCC1C(=O)N(O)C(=O)c2ccccc21 (centres undefined) | – | 4.88 | 4.40 | < 4.60 | 25.4 µM | – |
| Cc1ccc(CC2C(=O)N(O)C(=O)c3ccccc32)cc1 (centres undefined) | – | 4.10 | 5.47 | < 5.26 | 5.5 µM | – |
| CCCCCCC1C(=O)N(O)C(=O)c2ccccc21 (centres undefined) | – | 4.42 | 4.94 | < 5.36 | 4.4 µM | – |
| CCCC1C(=O)N(O)C(=O)c2ccccc21 (centres undefined) | – | 4.33 | 4.68 | < 4.60 | 25.4 µM | – |
| CCCCCCc1c(O)n(O)c(=O)c2ccccc12 | – | 5.11 | 4.34 | < 3.89 | 128 µM | – |
| O=c1c2ccccc2c(Cc2ccccc2)c(O)n1O | – | 4.83 | 4.40 | < 4.06 | 88 µM | – |
| O=C1c2ccccc2C(Cc2ccc(C(F)(F)F)cc2)C(=O)N1O (centres undefined) | – | 4.37 | 4.63 | < 5.22 | 6 µM | – |

Source: ChEMBL document CHEMBL1667755, “2-hydroxyisoquinoline-1,3(2H,4H)-diones as inhibitors of HIV-1 integrase and reverse transcriptase RNase H domain: influence of the alkylation of position 4” (Eur J Med Chem, 2011)
